Assay results published in ChEMBL document CHEMBL4842320, “Cryptic Biosynthesis of the Berkeleypenostatins from Coculture of Extremophilic Penicillium sp” (J Nat Prod, 2021).
pIC50: −log10 of the molar value. Converted amounts (≈) assume the structure as drawn. The source made the active and inactive calls. The rule behind the calls is not given here.

Assays:
Bacillus anthracis = experiment: Antibacterial activity against Bacillus anthracis assessed as minimum inhibitory concentration by alamar blue dye based broth microdilution method; format: functional
[1] = test system: Panel NCI-60 (60 carcinoma cell lines); experiment: Anticancer activity against human Panel NCI-60 (60 carcinoma cell lines) assessed as total growth inhibition at 1 to 10 uM measured after 48 hrs by SRB assay; format: functional, cell-based; details: dose 1-10 µM
Method in brief: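 NCI Developmental Therapeutics Program 60-human-tumour-cell-line five-dose screen, with total growth inhibition (TGI) as the end-point.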

HPAF-II [2] = experiment: Cytotoxicity against human HPAF-II cells assessed as reduction in cell viability at upto 50 uM by MTT assay; format: functional, cell-based; details: dose microM <=50
Method in brief: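 Vybrant MTT proliferation assay on HPAF-II cells harvested with 0.25% trypsin/0.53 mM EDTA, with viability checked after harvest. Compounds were tested up to 50 μM.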

HPAF-II [3] = experiment: Antiinvasive activity against human HPAF-II cells assessed as reduction in cell invasion at 1.25 uM measured upto 24 hrs by CMFDA dye staining based fluorescence assay; format: functional; details: time hrs <=24
Method in brief: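 Matrigel-coated invasion inserts with 8 μm pores. HPAF-II cells were harvested, resuspended in serum-free DMEM and labelled with CellTracker CMFDA. Compound was diluted in serum-free DMEM to a final 1.25 μM. Run in triplicate, with untreated cells as control and NNGH as positive control.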

HPAF-II [4] = experiment: Inhibition of cell migration in human HPAF-II cells at 1.25 uM measured upto 24 hrs by CMFDA dye staining based fluorescence assay; format: functional; details: time hrs <=24
Method in brief: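 Fluoroblok 96-well insert migration kinetics. HPAF-II cells were harvested at ~80% confluency, resuspended at 5 ×10^5 cells/mL in serum-free DMEM and stained with CellTracker CMFDA. Compound was present at a final 1.25 μM over 24 h. Run in triplicate, with untreated cells as control and NNGH as positive control.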

Staphylococcus aureus [5] = experiment: Antibacterial activity against wild-type Staphylococcus aureus assessed as minimum inhibitory concentration by alamar blue dye based broth microdilution method; format: functional
Staphylococcus aureus [6] = experiment: Antibacterial activity against multidrug resistant strains of Staphylococcus aureus assessed as minimum inhibitory concentration by alamar blue dye based broth microdilution method; format: functional
Stromelysin-1 = Stromelysin-1 (Homo sapiens, UniProt P08254); experiment: Inhibition of MMP-3 (unknown origin)
Sequence of Stromelysin-1 (P08254 whole entry): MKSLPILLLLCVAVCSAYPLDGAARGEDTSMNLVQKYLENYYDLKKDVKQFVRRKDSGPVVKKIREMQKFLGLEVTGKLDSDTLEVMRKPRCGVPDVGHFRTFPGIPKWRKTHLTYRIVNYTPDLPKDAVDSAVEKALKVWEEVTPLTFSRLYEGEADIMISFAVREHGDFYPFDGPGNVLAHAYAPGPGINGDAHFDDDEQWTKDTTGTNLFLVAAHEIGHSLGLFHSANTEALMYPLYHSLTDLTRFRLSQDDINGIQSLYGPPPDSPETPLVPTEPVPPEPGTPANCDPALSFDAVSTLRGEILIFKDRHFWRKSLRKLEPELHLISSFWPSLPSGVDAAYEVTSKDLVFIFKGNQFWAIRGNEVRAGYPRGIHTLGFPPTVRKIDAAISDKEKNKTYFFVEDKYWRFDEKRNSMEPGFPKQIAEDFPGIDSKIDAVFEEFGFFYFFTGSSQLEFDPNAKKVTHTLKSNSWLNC
Method in brief: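 MMP-3 inhibition measured with a commercial MMP-3 drug discovery kit.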

Row | SMILES | MIC (Bacillus anthracis) [µg/mL] | Activity [1] | Activity (HPAF-II [2]) | Activity (HPAF-II [3]) | inhibition at 1.25 µM (HPAF-II [4]) [%] | MIC (Staphylococcus aureus [5]) [µg/mL] | MIC (Staphylococcus aureus [6]) [µg/mL] | pIC50 (Stromelysin-1)
1 | O=C(O)c1cn(C2CC2)c2cc(N3CCNCC3)c(F)cc2c1=O [CIPROFLOXACIN] | 0.064 (≈ 0.193 µM) |  |  |  |  |  |  | 
2 | CCCCCCC/C=C/[C@@H]1O[C@]23C(=O)C[C@@]4(C[C@H](O[C@@H]5O[C@H](CO)[C@@H](O)[C@H](O)[C@H]5O)C[C@H]4[C@@H]2C=C1C)OC3=O |  | inactive | inactive | inactive | 30 |  |  | 
3 | CCCCCCC/C=C/[C@@H]1O[C@@]2(O)C(=O)C=C3C[C@@H](O[C@@H]4O[C@H](CO)[C@@H](O)[C@H](O)[C@H]4O)C[C@H]3[C@@H]2C=C1C | 17 (≈ 32.5 µM) |  |  |  |  | 17 (≈ 32.5 µM) | 17 (≈ 32.5 µM) | 
4 | CCCCCCC/C=C/[C@@H]1O[C@@]2(O)C(=O)C=C3C[C@H](O[C@@H]4O[C@H](CO)[C@@H](O)[C@H](O)[C@H]4O)C[C@H]3[C@@H]2C=C1C | 4 (≈ 7.65 µM) | Active | inactive | inactive | 30 | 4 (≈ 7.65 µM) | 4 (≈ 7.65 µM) | 4.30
